Laboratory results reported in ChEMBL document CHEMBL1926547, “Structure based drug design, synthesis and evaluation of 4-(benzyloxy)-1-phenylbut-2-yn-1-ol derivatives as 5-lipoxygenase inhibitors” (Eur J Med Chem, 2012).
Activity calls are given as the source filed them. The calls are words filed in the database; no cut-off is given here.

Experiments:
[1] = molecular target: T1, Polyunsaturated fatty acid 5-lipoxygenase (Homo sapiens, UniProt P09917); test: Inhibition of 5-LOX assessed as decrease in oxygen concentration using arachidonic acid as substrate by polarigraphic method with Clark's oxygen electrode
T1 sequence (P09917 whole entry): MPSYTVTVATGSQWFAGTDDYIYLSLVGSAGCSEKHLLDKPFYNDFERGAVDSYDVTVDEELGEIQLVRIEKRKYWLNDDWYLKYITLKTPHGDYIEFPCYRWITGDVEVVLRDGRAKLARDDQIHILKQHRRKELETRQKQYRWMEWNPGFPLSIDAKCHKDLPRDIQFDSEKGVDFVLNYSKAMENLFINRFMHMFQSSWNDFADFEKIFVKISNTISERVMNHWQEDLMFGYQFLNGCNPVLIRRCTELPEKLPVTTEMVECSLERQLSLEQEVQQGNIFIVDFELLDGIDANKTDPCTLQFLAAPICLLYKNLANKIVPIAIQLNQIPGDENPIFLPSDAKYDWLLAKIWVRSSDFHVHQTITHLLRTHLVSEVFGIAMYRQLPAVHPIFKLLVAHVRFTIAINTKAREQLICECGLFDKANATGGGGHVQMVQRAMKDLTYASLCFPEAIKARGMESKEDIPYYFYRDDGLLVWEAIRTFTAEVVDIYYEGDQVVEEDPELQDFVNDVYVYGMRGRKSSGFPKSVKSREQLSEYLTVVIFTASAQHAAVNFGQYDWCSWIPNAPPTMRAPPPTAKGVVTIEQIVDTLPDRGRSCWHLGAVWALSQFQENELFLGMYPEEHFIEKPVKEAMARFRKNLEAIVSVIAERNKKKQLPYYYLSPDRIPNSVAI
Method in brief: (§1)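 Purified 5-LOX, activity measured polarographically by Clark oxygen electrode as rate of O2 decrease. Enzyme in 100 mM phosphate pH 6.3, 3 mL final, with compound (DMSO stocks, various concentrations); reaction started with arachidonic acid 133 μM, 25 °C; maximal slope used. IC50 from concentration–inhibition curve; each assay repeated thrice.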

[2] = tested on: HepG2; test: Growth inhibition of human HepG2 cells after 48 hrs by MTT assay; format: functional; settings: HepG2, 48 h
Method in brief: (§2)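 Cells kept in RPMI-1640 + 10% heat-inactivated FBS, penicillin/streptomycin, 2 mM glutamine, 37 °C 5% CO2; seeded 5×10^3/well the day before, washed with PBS, fresh medium. Compounds 0.1–100 μM, 48 h; MTT 4 h at 37 °C, formazan dissolved in DMSO, OD 570 nm. GI50 from dose-survival curves; three experiments in triplicate.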

[3] = tested on: COLO 205; test: Growth inhibition of human COLO205 cells after 48 hrs by MTT assay; format: functional; settings: COLO 205, 48 h; method in brief: as §2
[4] = tested on: MDA-MB-231; test: Growth inhibition of human MDA-MB-231 cells after 48 hrs by MTT assay; format: functional; settings: MDA-MB-231, 48 h; method in brief: as §2
[5] = molecular target: T1, Polyunsaturated fatty acid 5-lipoxygenase; test: Inhibition of 5-LOX; method in brief: as §1
[6] = tested on: Mus musculus; test: Antiinflammatory activity against LPS-induced inflammation in BALB/c mouse acute lung injury model assessed as reduction in macrophage count in bronchoalveolar lavage fluid at 50 mg/kg, ip administered 1 hr prior to LPS challenge measured after 12 hrs by Wright-Giemsa staining based hemocytometry; format: functional, organism-based; design: dose 50 mg/kg
Method in brief: (§3)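 Male BALB/c mice (20–25 g, 6/group), intratracheal LPS 1 mg/kg in PBS under ketamine/xylazine, compound 50 mg/kg ip 1 h prior. At 12 h, lavage three times with 0.5 mL PBS via tracheal cannula; pellet resuspended; total cells by hemocytometer; differentials from ≥200 cells on Wright–Giemsa smear. Mean ± SEM, unpaired t-test.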

[7] = molecular target: T2, Polyunsaturated fatty acid 5-lipoxygenase (Homo sapiens) (UniProt P09917); test: Irreversible inhibition of 5-LOX assessed as decrease in oxygen concentration using arachidonic acid as substrate at 10-fold increased enzyme concentration pre-incubated for 5 mins before substrate addition by polarigraphic method with Clark's oxygen electrode
T2 sequence (whole entry): T1 sequence (P09917 whole entry)
Method in brief: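 Oxygen-electrode 5-LOX assay run with 10-fold excess enzyme: enzyme and compound incubated 5 min, then reaction initiated with arachidonic acid 133 μM; AA-861 control.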

[8] = molecular target: T2, Polyunsaturated fatty acid 5-lipoxygenase (Homo sapiens); test: Irreversible inhibition of 5-LOX assessed as decrease in oxygen concentration using arachidonic acid as substrate measured after dilution by polarigraphic method with Clark's oxygen electrode
[9] = tested on: Mus musculus; test: Antiinflammatory activity against LPS-induced inflammation in BALB/c mouse acute lung injury model assessed as reduction in neutrophil count in bronchoalveolar lavage fluid at 50 mg/kg, ip administered 1 hr prior to LPS challenge measured after 12 hrs by Wright-Giemsa staining based hemocytometry; format: functional, organism-based; design: dose 50 mg/kg; method in brief: as §3
[10] = tested on: Mus musculus; test: Antiinflammatory activity against LPS-induced inflammation in BALB/c mouse acute lung injury model assessed as reduction in wet/dry ratio of lung at 50 mg/kg, ip administered 1 hr prior to LPS challenge measured after 12 hrs; format: functional, organism-based; design: dose 50 mg/kg
Method in brief: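 In BALB/c males given intratracheal LPS (1 mg/kg) after ip dosing at 50 mg/kg 1 h earlier, left lungs excised at 12 h, rinsed thrice in PBS, blotted, weighed, oven-dried at 72 °C for 36–48 h and reweighed; wet/dry ratio indicates edema. Six mice per group.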

[11] = tested on: HaCaT; test: Cytotoxicity against human HaCaT cells at up to 100 uM after 48 hrs by MTT assay; format: cell-based; method in brief: as §2
[12] = tested on: Mus musculus; test: Antiinflammatory activity against LPS-induced inflammation in BALB/c mouse acute lung injury model assessed as reduction in alveolar wall thickening at 50 mg/kg, ip administered 1 hr prior to LPS challenge measured after 12 hrs by hematoxylin and eosin staining based light microscopy
[13] = tested on: Mus musculus; test: Antiinflammatory activity against LPS-induced inflammation in BALB/c mouse acute lung injury model assessed as reduction in inflammatory cells infiltration at 50 mg/kg, ip administered 1 hr prior to LPS challenge measured after 12 hrs by hematoxylin and eosin staining based light microscopy; format: functional, organism-based; design: dose 50 mg/kg
Method in brief: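 Male BALB/c mice (20–25 g, 6/group, fasted 8 h) anesthetized with ketamine/xylazine; LPS 25 μg (1 mg/kg) intratracheal in 50 μL PBS; test agent 50 mg/kg ip 1 h before; PBS vehicle controls. At 12 h right lungs inflated, fixed in 10% buffered formaldehyde, paraffin-embedded, H&E stained; infiltration and wall thickening judged by light microscopy.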

[14] = molecular target: T2, Polyunsaturated fatty acid 5-lipoxygenase (Homo sapiens); test: Inhibition of 5-LOX assessed as decrease in oxygen concentration using arachidonic acid as substrate by polarigraphic method with Clark's oxygen electrode in presence of 0.1 mg/mL BSA
Method in brief: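 Oxygen-electrode 5-LOX assay (phosphate pH 6.3, 25 °C) with enzyme pre-incubated with BSA 0.1 mg/mL plus compound before starting with arachidonic acid 133 μM; reduced inhibition taken as sign of non-specific binding. AA-861 control.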

[15] = tested on: Mus musculus; test: Antiinflammatory activity against LPS-induced inflammation in BALB/c mouse acute lung injury model assessed as reduction in protein level in bronchoalveolar lavage fluid at 50 mg/kg, ip administered 1 hr prior to LPS challenge measured after 12 hrs by Bradford assay; format: functional, organism-based; design: dose 50 mg/kg
Method in brief: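 Mouse LPS lung-injury model as described (BALB/c males, intratracheal LPS 1 mg/kg, compound 50 mg/kg ip 1 h beforehand). BAL fluid collected 12 h post-challenge, centrifuged 3000 rpm 10 min at 4 °C; supernatant stored −70 °C; protein by Bradford, expressed as mg/mL BALF. Six mice per group.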

[16] = tested on: Mus musculus; test: Antiinflammatory activity against LPS-induced inflammation in BALB/c mouse acute lung injury model assessed as reduction in total cell count bronchoalveolar lavage fluid at 50 mg/kg, ip administered 1 hr prior to LPS challenge measured after 12 hrs by Wright-Giemsa staining based hemocytometry; format: functional, organism-based; design: dose 50 mg/kg; method in brief: as §3

IC50 [1] [µM] | GI50 [2] [µM] | GI50 [3] [µM] | GI50 [4] [µM] | SMILES | other results
> 100 | – | – | – | COc1ccc(C(O)C#CCOCc2ccc(SC)cc2)cc1 (stereo not given) | –
62 | 54 | 71 | 62 | CSc1ccc(COCC#CC(O)c2cccc([N+](=O)[O-])c2)cc1 (stereo not given) | –
– | – | – | – | CCCC(O)C#CCOCc1ccccc1 (stereo not given) | IC50 [5]: 760 µM
69 | – | – | – | COc1cccc(C(O)C#CCOCc2ccc(SC)cc2)c1OC (stereo not given) | –
8 | 22 | 12 | 15 | CSc1ccc(COCC#CC(O)c2ccc(C(C)C)cc2)cc1 (stereo not given) | inhibition [6]: Active; inhibition [7]: Active; inhibition [8]: Active; inhibition [9]: Active; Activity [10]: Active; Activity [11]: Non-toxic; inhibition [12]: Active; inhibition [13]: Active; fold change (FC) [14]: 1; inhibition [15]: Active; inhibition [16]: Active
– | – | – | – | Cc1ccc(-c2cc(C(F)(F)F)nn2-c2ccc(S(N)(=O)=O)cc2)cc1 | inhibition [6]: Active; inhibition [9]: Active; Activity [10]: Active; inhibition [12]: Active; inhibition [13]: Active; inhibition [15]: Active; inhibition [16]: Active
72 | – | – | – | COc1ccc(C(O)C#CCOCc2ccc(SC)cc2)c(OC)c1OC (stereo not given) | –
80 | – | – | – | COc1ccc(C(O)C#CCOCc2ccc(SC)cc2)cc1OC (stereo not given) | –
41 | 54 | 71 | 62 | CSc1ccc(COCC#CC(O)c2ccc(C#N)cc2)cc1 (stereo not given) | –
12 | 31 | 22 | 20 | CSc1ccc(COCC#CC(O)c2ccc(F)cc2)cc1 (stereo not given) | inhibition [7]: Active; inhibition [8]: Active; Activity [11]: Non-toxic; fold change (FC) [14]: 1
> 100 | – | – | – | CCCCCC(O)C#CCOCc1ccc(SC)cc1 (stereo not given) | –
1.7 | – | – | – | CC1=C(C)C(=O)C(CCCCC#CCCCC#CCO)=C(C)C1=O [DOCEBENONE] | –
> 100 | – | – | – | OC(C#CCOCc1ccccc1)c1ccccc1 (stereo not given) | –
80 | 100 | 100 | 100 | COc1cc(C(O)C#CCOCc2ccc(SC)cc2)cc(OC)c1OC (stereo not given) | –
